Experimental data gathered from unrelated publications.
Each line is one published result; the experiments were not run side by side.
BRD4 BD2: Bromodomain-containing protein 4, BD2 (BRD4, Homo sapiens, UniProt O60885)
BRD4 BD1: Bromodomain-containing protein 4, BD1 (BRD4, Homo sapiens, UniProt O60885)

| SMILES | target | assay | conditions | endpoint | result |
| --- | --- | --- | --- | --- | --- |
| NS(=O)(=O)c1ccc(Nc2nc(-c3ccc(F)cc3)c3ccccc3n2)cc1 | BRD4 BD2 | binding, competition with immobilised ligand | 1 µM | remaining binding | 4% |
| Cn1cc(C(=O)Nc2cccc(C(=O)O)c2)ccc1=O | BRD4 BD1 | thermal stability, DSF | 100 µM | ΔTm | 0.9 °C |
| CC(C)[C@@H]1NC(=O)[C@@H]2CCCN2C(=O)[C@H](Cc2ccccc2)NC(=O)CSC[C@@H](C(=O)N[C@@H](Cc2ccc(O)cc2)C(N)=O)NC(=O)[C@H](Cc2c[nH]c3ccccc23)NC(=O)[C@H](CCCCN)NC(=O)[C@H](Cc2ccccc2)N(C)C(=O)[C@H](Cc2ccccc2)NC1=O | BRD4 BD1 | thermal stability, DSF | 100 µM | ΔTm | -0.52 °C |
| COc1cc(C(=O)N2CCC(N3CCN(C)CC3)CC2)ccc1Nc1ncc2c(n1)N(C)c1ccccc1C(=O)N2C | BRD4 BD1 | thermal stability, DSF | 10 µM | ΔTm | 2.1 °C |
| Cc1cnc(Nc2ccc(OCCN3CCCC3)cc2)nc1Nc1cccc(S(=O)(=O)NC(C)(C)C)c1 | BRD4 BD1 | thermal stability, DSF | 10 µM | ΔTm | 3.8 °C |
| CN(C)CCN1CCN(c2nc(NCc3cccc(Cl)c3)c3cc(-c4ccc(=O)n(C)c4)ccc3n2)CC1 | BRD4 BD2 | thermal stability, DSF | 250 µM | ΔTm | 11 °C |
| Cc1cc2c(NC(=O)c3cccc(C(=O)O)c3)cccc2nn1 | BRD4 BD1 | thermal stability, DSF | 100 µM | ΔTm | 1.4 °C |
| CC(C)(C)c1cc(NC(=O)Nc2ccc(-c3cn4c(n3)sc3cc(OCCN5CCOCC5)ccc34)cc2)no1 | BRD4 BD1 | thermal stability, DSF | 100 µM | ΔTm | < 1 °C |
| C[S+]([O-])c1ccc(-c2nc(-c3ccncc3)c(-c3ccc(F)cc3)[nH]2)cc1 (stereo not drawn) | BRD4 BD1 | thermal stability, DSF | 10 µM | ΔTm | 1.32 °C |
